# Compounds with a hit are over-represented: about 2.9% of the library has one in this group of screens.
# Wee1 degr inh: human Wee1 degradation inhibition, primary screen; HeLa Luc-Wee1K328M stability, luciferase luminescence; 100% = proteasome inhibitor MG132 effect; actives 1.2% (n = 220,000); P30291; reporter increase, % at 5 µM;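 active = activation above the mean of all tested compounds plus 3 SD, set per screening run, cut at about 8.8% in these data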;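 note: cells exposed to compound for 20 h before luminescence read; 0% = DMSO alone and 100% = MG132 at 30 µM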
# Target sequence (P30291 whole entry K328M): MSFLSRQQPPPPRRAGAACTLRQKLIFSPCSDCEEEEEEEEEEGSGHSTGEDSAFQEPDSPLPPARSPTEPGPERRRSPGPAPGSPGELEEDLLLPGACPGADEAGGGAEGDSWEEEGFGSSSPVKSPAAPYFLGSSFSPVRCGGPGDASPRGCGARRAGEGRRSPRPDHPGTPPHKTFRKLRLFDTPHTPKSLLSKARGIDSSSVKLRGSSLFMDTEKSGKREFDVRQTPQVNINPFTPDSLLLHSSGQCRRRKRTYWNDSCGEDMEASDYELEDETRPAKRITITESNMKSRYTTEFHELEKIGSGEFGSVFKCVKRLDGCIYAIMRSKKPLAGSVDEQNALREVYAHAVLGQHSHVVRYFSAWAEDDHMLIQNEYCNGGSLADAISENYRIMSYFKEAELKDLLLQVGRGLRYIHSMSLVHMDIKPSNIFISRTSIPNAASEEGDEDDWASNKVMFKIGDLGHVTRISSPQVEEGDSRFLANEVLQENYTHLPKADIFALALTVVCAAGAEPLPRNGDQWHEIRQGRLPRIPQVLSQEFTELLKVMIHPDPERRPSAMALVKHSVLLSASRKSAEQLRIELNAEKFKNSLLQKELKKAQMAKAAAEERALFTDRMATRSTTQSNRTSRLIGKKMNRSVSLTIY
# Insulin prom up: MIN6 insulin promoter up-regulation; actives 0.3% (n = 190,000); z-score at 5 µM; MIN6 insulin promoter-GFP reporter, high-content imaging; hits give high values; AID 1625;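 active = z-score above 3 at 5 µM with at least 500 cells counted in the well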
# Autophagy HCS: autophagy modulation, high-content screen | MEF GFP-LC3 puncta imaging; test concentration mostly 10 µM | calls only at 10 µM (by protocol) | actives 0.98% (n = 190,000) | AID 463193;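 active = percentage of spot-positive cells more than 3 SD above its plate mean, without a fluorescence outlier flag or 80% toxicity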;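 note: spot-positive cell cutoff set from DMSO-treated cells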
# MT stabilizer: microtubule stabilizers in HeLa cells; AID 2205; HeLa tubulin immunostaining HCS, 24 h; share of cells brighter than vehicle mean+2SD; % tubulin-high responders, % at 10 µM; actives 0.83% (n = 200,000);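 active = plate Z-score above 3 for both tubulin-high and condensed-nucleus cell shares, with cell loss under 80%, at 10 µM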;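 note: anti alpha tubulin signal scored within the nucleus-defined area of each cell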
# b-catenin transl: modulators of beta-catenin nuclear translocation. nuclear translocation activity, % at 5 µM. HeLa beta-catenin nuclear translocation, immunofluorescence imaging. AID 1665. actives 0.3% (n = 190,000);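 active = nuclear translocation activity above 50% at 5 µM, with a well cell count of 50 or more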;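 note: per-cell ratio of nuclear to cytoplasmic median beta-catenin stain intensity; plate controls were DMSO negative control for no effect and GSK-3 inhibitor IX positive control for full effect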
#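 Signal – beta-catenin immunofluorescence imaging with DAPI · Test system – human HeLa cell line · Dosing – 5 µM primary single dose, 0.1% DMSO, 0.02–20 µM confirmation series · Measure – % activation, nuclear-to-cytoplasmic median beta-catenin signal ratio per cell · Incubation – 24 h compound exposure at 37°C, 5% CO2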
# Numbers without * were called inactive; i = inactive; · = not tested or not shown; + = active, no number.
SMILES,Wee1 degr inh,Insulin prom up,Autophagy HCS,MT stabilizer,b-catenin transl
Cc1ccc(C(=O)c2cc([N+](=O)[O-])ccc2N2CCOCC2)cc1,-1,0.15,i,18*,8
S=c1[nH]nc(-c2ccccc2)n1CC1CCCO1 (stereo not given),3,3.1*,i,3,0
Cc1cc(C)c[n+](-c2nc3ccccc3nc2[N-]S(=O)(=O)c2ccc(Br)s2)c1,-4,0.12,+,3,0
CCOc1ncccc1C(=O)OCC(=O)c1ccc(F)cc1,1,0.07,i,5,-1
O=C(O)C1Nc2c(O)cc(Cl)c([N+](=O)[O-])c2C2C=CCC12 (stereo not given),0,-1.4,i,2,0
Nc1nnc(-c2cc3c(ccc4ccccc43)oc2=O)s1,-1,8.8*,i,8,-2
Cc1ccc(NC(=O)C2CCCN2S(=O)(=O)c2ccc3c(c2)n(C)c(=O)c(=O)n3C)cc1C (stereo not given),2,0.41,i,3,-2
O=C(c1cc([N+](=O)[O-])ccc1N1CCOCC1)N1CCOCC1,0,0.08,i,5,0
O=C(O)c1nccnc1C(=O)Nc1ccccc1-c1ccccc1,-1,·,·,·,-2
Cc1c(Cl)cccc1N(CC(=O)NC1CCCCC1)S(C)(=O)=O,1,0.89,i,3,-4
O=C(NCC1CCCO1)C(c1ccncc1)N(Cc1ccc(F)cc1)C(=O)CN1C(=O)c2ccccc2S1(=O)=O (stereo not given),4,-0.46,i,4,-1
CCOc1cc(NC(=O)c2ccco2)c(OCC)cc1NC(=O)c1cc(OC)c(OC)c(OC)c1,2,-3,i,2,1
O=c1cc(C(Cl)(Cl)Cl)oc2c1ccc1ccccc12,0,-3.8,+,3,-1
Cc1cc(C)c2c(c1)NC(c1cc3c(cc1Br)OCO3)C1CC=CC21 (stereo not given),2,0.55,i,9,5
CCN1CCN(c2ncc(C(=O)Nc3cc(Cl)ccc3OC)c3ccccc23)CC1,-1,-0.08,+,11,·
Nc1cc(S(=O)(=O)Nc2ccc(Br)cc2)ccc1Cl,9.4*,0.14,·,·,2
COC(=O)CCN(C(=O)c1ccc(C)c([N+](=O)[O-])c1)c1ccccn1,10.0*,-0.15,i,2,3
O=C1CCCN1CCCNS(=O)(=O)c1ccc(F)cc1F,-3,-0.01,·,·,-1
Clc1ccc(Cn2cccn2)cn1,0,0.38,i,4,-1
CCOc1cc(C#N)c(NC(=O)c2ccco2)cc1OCC,1,-0.51,i,40*,8
CCOC(=O)c1sc(NC(=O)CSc2n[nH]c(-c3ccccc3)n2)c(C#N)c1C,1,1,+,6,-1
Cc1sc(NC(=O)COc2ccccc2)c(C#N)c1-c1ccccc1,9.6*,-0.2,i,2,-2
Cc1ccc(NC(=O)C2C3CCCC2C3c2ccccc2)cc1 (stereo not given),-3,-0.79,i,1,-1
Cc1cc(C)c2c(-n3cccc3)c(C(=O)NNS(=O)(=O)c3ccc(Cl)cc3)sc2n1,3,·,i,2,·
Cc1cccc(N2CCN(C(=O)N3CCOCC3)CC2)c1C,2,0.82,i,36*,30
SMILES,Wee1 degr inh,Insulin prom up,Autophagy HCS,MT stabilizer,b-catenin transl
O=C(c1ccc(N2CCCCCC2)c([N+](=O)[O-])c1)N1CCc2ccccc21,-2,-0.37,i,1,4
NNC(=O)c1cc(-c2cccs2)nc2ccccc12,-3,-1,·,·,-2
CC1CCN(c2ccccc2NC(=O)c2ccc(F)cc2)CC1,9.5*,1.1,i,1,·
CN(C)c1nc(Oc2ccc(C(=O)OCC(=O)Nc3ccccc3)cc2)nc(N(C)C)n1,9.1*,0.44,i,4,0
COc1ccc(/C=N/NC(=O)c2cccnc2)cc1CSc1ccccn1,2,0.35,·,·,65*
CCCCN(CC)CCCNC(=O)C1CCN(c2ncnc3c2sc2cccc(F)c23)CC1,-1,-0.4,i,2,0
CC(Oc1ccc(Cl)cc1Cl)c1nc(-c2ccc(NC(=O)c3ccccn3)cc2)no1 (stereo not given),5,-0.07,i,9,0
COc1cc(-c2nnc(COC(=O)c3c4c(nc5ccccc35)CCCC4)o2)cc(OC)c1OC,10.0*,-0.99,i,1,0
O=C(Nc1nc(-c2ccccn2)cs1)c1ccc(Cl)s1,10.0*,1.4,i,4,·
